Source: PubChem BioAssay AID540337 (Southern Research Specialized Biocontainment Screening …, 2011)
Calls of active or inactive are those of the source.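 How the source made its calls: active means at least 50% inhibition of virus-induced cell damage; inactive means the rest.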

What follows are compounds tested on HEp-2 RSV Long CPE inhibition, luminescence (assay: antiviral protection of cells from RSV – synthesized compounds, set 12, CPE, dose response (AID 540337)).
Outline: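 Assay system: HEp-2 cells infected with RSV strain Long; Schedule: 6 d at 37 °C; Detection: luminescent CPE read-out; Controls: uninfected cell-only wells and virus-infected wells without compound; Replication: triplicate.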

Row | SMILES | IC50
1 | COCCCNC(=O)c1ccc(Cn2c(=O)c3ccccc3n(CC3CCCCC3)c2=O)cc1 | > 50 µM (inactive)
2 | COCCCNC(=O)c1ccc(Cn2c(=O)c3ccccc3n(Cc3ccccn3)c2=O)cc1 | > 50 µM (inactive)
3 | COCCCNC(=O)c1ccc(Cn2c(=O)c3ccccc3n(Cc3cccnc3)c2=O)cc1 | > 50 µM (inactive)
4 | COCCCNC(=O)c1ccc(Cn2c(=O)c3ccccc3n(CCc3ccc(C(F)(F)F)cc3)c2=O)cc1 | > 50 µM (inactive)

Second part, the compound after the results:

Row | IC50 | SMILES
5 | 2.5 µM | COCCCNC(=O)c1ccc(Cn2c(=O)c3ccccc3n(Cc3ccc(C)cc3)c2=O)cc1
6 | > 50 µM (inactive) | COCCCNC(=O)c1ccc(Cn2c(=O)c3ccccc3n(CCc3ccc(Br)cc3)c2=O)cc1
7 | > 50 µM (inactive) | COCCCNC(=O)c1ccc(Cn2c(=O)c3ccccc3n(CCc3ccc(C)cc3)c2=O)cc1
